Assay results: ChEMBL document CHEMBL1153830, “Treatment of a clinically relevant plant-pathogenic fungus with an agricultural azole causes cross-resistance to medical azoles and potentiates caspofungin efficacy” (2007)
Converted amounts (≈) assume the structure as drawn. The source made the active and inactive calls. The calls are words filed in the database; no cut-off is given here.

Key:
[1] = test system: Colletotrichum graminicola; assay: Fungicidal activity against tebuconazole-nonadapted wild type Colletotrichum graminicola CgM2 assessed as inhibition of radial growth rate at 23 degC in darkness; type: functional; details: for EC50: Colletotrichum graminicola, CgM2, read-out: ED50 (the source's name)
Procedure, shortened: (§1)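 Radial growth on solid complete medium, 23°C, darkness. Colony diameters were read at 3 and 6 days after inoculation and compared with drug-free control plates. Azoles and picoxystrobin were dissolved in 12% (wt/vol) Cremophor EL and tested at 0–2.5 μg/ml. Caspofungin, amphotericin B and nystatin were dissolved in water and tested from 0.00025 μg/ml; caspofungin plates used sucrose (10 mg/ml) in place of glucose.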

[2] = test system: Colletotrichum graminicola; assay: Fungicidal activity against tebuconazole-adapted wild type Colletotrichum graminicola CgM2 assessed as inhibition of radial growth rate at 23 degC in darkness; type: functional; details: for EC50: Colletotrichum graminicola, CgM2, read-out: ED50 (the source's name); procedure, shortened: as §1
[3] = test system: Colletotrichum graminicola; assay: Ratio of ED50 for tebuconazole-adapted wild type Colletotrichum graminicola CgM2 to ED50 for tebuconazole-nonadapted wild type Colletotrichum graminicola CgM2; type: functional
Procedure, shortened: (§2)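 Values came from logit transformation and linear regression, with confidence intervals at α = 0.05. Ratios compare tebuconazole-adapted with nonadapted CgM2.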

[4] = test system: Colletotrichum graminicola; assay: Ratio of ED90 for tebuconazole-adapted wild type Colletotrichum graminicola CgM2 to ED90 for tebuconazole-nonadapted wild type Colletotrichum graminicola CgM2; type: functional; procedure, shortened: as §2
[5] = test system: Colletotrichum graminicola; assay: Fungicidal activity against tebuconazole-nonadapted wild type Colletotrichum graminicola CgM2 infected in excised human skin assessed as inhibition of invasive colonized hyphal growth at epidermis at ED50 after 4 days by Uvitex-2B staining-based fluorescence microscopy; type: functional, organism-based
Procedure, shortened: (§3)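 Excised human skin from reduction mammoplasty, all pieces from one donor, cut to 20 mm discs. Each disc got 15–20 prick wounds and 100 μl of 10^6 conidia/ml. Discs sat in a Franz diffusion cell at 32°C over isotonic NaCl for up to 4 days. Drug was applied at ED50, ED90 or 2× ED90, three pieces per condition. Biopsies were cryosectioned and Uvitex 2B-stained; hyphal area per section was measured by fluorescence.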

[6] = test system: Colletotrichum graminicola; assay: Fungicidal activity against tebuconazole-nonadapted wild type Colletotrichum graminicola CgM2 infected in excised human skin assessed as inhibition of invasive colonized hyphal growth at epidermis at ED90 after 4 days by Uvitex-2B staining-based fluorescence microscopy; type: functional, organism-based; procedure, shortened: as §3
[7] = test system: Colletotrichum graminicola; assay: Fungicidal activity against tebuconazole-nonadapted wild type Colletotrichum graminicola CgM2 infected in excised human skin assessed as inhibition of invasive colonized hyphal growth at epidermis at twofold ED90 after 4 days by Uvitex-2B staining-based fluorescence microscopy; type: functional, organism-based; procedure, shortened: as §3
[8] = test system: Colletotrichum graminicola; assay: Fungicidal activity against tebuconazole-nonadapted wild type Colletotrichum graminicola CgM2 infected in excised human skin assessed as inhibition of invasive colonized hyphal growth at dermis at ED50 after 4 days by Uvitex-2B staining-based fluorescence microscopy; type: functional, organism-based; procedure, shortened: as §3
[9] = test system: Colletotrichum graminicola; assay: Fungicidal activity against tebuconazole-nonadapted wild type Colletotrichum graminicola CgM2 infected in excised human skin assessed as inhibition of invasive colonized hyphal growth at dermis at ED90 after 4 days by Uvitex-2B staining-based fluorescence microscopy; type: functional, organism-based; procedure, shortened: as §3
[10] = test system: Colletotrichum graminicola; assay: Fungicidal activity against tebuconazole-nonadapted wild type Colletotrichum graminicola CgM2 infected in excised human skin assessed as inhibition of invasive colonized hyphal growth at dermis at twofold ED90 after 4 days by Uvitex-2B staining-based fluorescence microscopy; type: functional, organism-based; procedure, shortened: as §3
[11] = test system: Colletotrichum graminicola; assay: Fungicidal activity against tebuconazole-nonadapted wild type Colletotrichum graminicola CgM2 infected in excised human skin assessed as inhibition of invasive colonized hyphal growth at hypodermis at ED50 after 4 days by Uvitex-2B staining-based fluorescence microscopy; type: functional, organism-based; procedure, shortened: as §3
[12] = test system: Colletotrichum graminicola; assay: Fungicidal activity against tebuconazole-nonadapted wild type Colletotrichum graminicola CgM2 infected in excised human skin assessed as inhibition of invasive colonized hyphal growth at hypodermis at ED90 after 4 days by Uvitex-2B staining-based fluorescence microscopy; type: functional, organism-based; procedure, shortened: as §3
[13] = test system: Colletotrichum graminicola; assay: Fungicidal activity against tebuconazole-nonadapted wild type Colletotrichum graminicola CgM2 infected in excised human skin assessed as inhibition of invasive colonized hyphal growth at hypodermis at twofold ED90 after 4 days by Uvitex-2B staining-based fluorescence microscopy; type: functional, organism-based; procedure, shortened: as §3
[14] = test system: Colletotrichum graminicola; assay: Fungicidal activity against tebuconazole-adapted wild type Colletotrichum graminicola CgM2 infected in excised human skin assessed as inhibition of invasive colonized hyphal growth at hypodermis at twofold ED90 after 4 days by Uvitex-2B staining-based fluorescence microscopy; type: functional, organism-based; procedure, shortened: as §3
[15] = test system: Colletotrichum graminicola; assay: Fungicidal activity against tebuconazole-adapted wild type Colletotrichum graminicola CgM2 infected in excised human skin assessed as inhibition of invasive colonized hyphal growth at epidermis at ED50 after 4 days by Uvitex-2B staining-based fluorescence microscopy; type: functional, organism-based; procedure, shortened: as §3
[16] = test system: Colletotrichum graminicola; assay: Fungicidal activity against tebuconazole-adapted wild type Colletotrichum graminicola CgM2 infected in excised human skin assessed as inhibition of invasive colonized hyphal growth at epidermis at ED90 after 4 days by Uvitex-2B staining-based fluorescence microscopy; type: functional, organism-based; procedure, shortened: as §3
[17] = test system: Colletotrichum graminicola; assay: Fungicidal activity against tebuconazole-adapted wild type Colletotrichum graminicola CgM2 infected in excised human skin assessed as inhibition of invasive colonized hyphal growth at epidermis at twofold ED90 after 4 days by Uvitex-2B staining-based fluorescence microscopy; type: functional, organism-based; procedure, shortened: as §3
[18] = test system: Colletotrichum graminicola; assay: Fungicidal activity against tebuconazole-adapted wild type Colletotrichum graminicola CgM2 infected in excised human skin assessed as inhibition of invasive colonized hyphal growth at dermis at ED50 after 4 days by Uvitex-2B staining-based fluorescence microscopy; type: functional, organism-based; procedure, shortened: as §3
[19] = test system: Colletotrichum graminicola; assay: Fungicidal activity against tebuconazole-adapted wild type Colletotrichum graminicola CgM2 infected in excised human skin assessed as inhibition of invasive colonized hyphal growth at dermis at ED90 after 4 days by Uvitex-2B staining-based fluorescence microscopy; type: functional, organism-based; procedure, shortened: as §3
[20] = test system: Colletotrichum graminicola; assay: Fungicidal activity against tebuconazole-adapted wild type Colletotrichum graminicola CgM2 infected in excised human skin assessed as inhibition of invasive colonized hyphal growth at dermis at twofold ED90 after 4 days by Uvitex-2B staining-based fluorescence microscopy; type: functional, organism-based; procedure, shortened: as §3
[21] = test system: Colletotrichum graminicola; assay: Fungicidal activity against tebuconazole-adapted wild type Colletotrichum graminicola CgM2 infected in excised human skin assessed as inhibition of invasive colonized hyphal growth at hypodermis at ED50 after 4 days by Uvitex-2B staining-based fluorescence microscopy; type: functional, organism-based; procedure, shortened: as §3
[22] = test system: Colletotrichum graminicola; assay: Fungicidal activity against tebuconazole-adapted wild type Colletotrichum graminicola CgM2 infected in excised human skin assessed as inhibition of invasive colonized hyphal growth at hypodermis at ED90 after 4 days by Uvitex-2B staining-based fluorescence microscopy; type: functional, organism-based; procedure, shortened: as §3

| Compound | ED90 [1] | EC50 [1] | ED90 [2] | EC50 [2] | also measured |
| --- | --- | --- | --- | --- | --- |
| CCC(C)(C)c1ccc(CC(C)CN2C[C@@H](C)O[C@@H](C)C2)cc1 (stereo partly drawn) [AMOROLFINE] | 0.347 µg/mL (≈ 1.09 µM) | 0.03 µg/mL (≈ 0.0945 µM) | 0.36 µg/mL (≈ 1.13 µM) | 0.023 µg/mL (≈ 0.0724 µM) |  |
| C[C@@H]1[C@H](O)[C@@H](C)/C=C/C=C/C=C/C=C/C=C/C=C/C=C/[C@H](O[C@@H]2O[C@H](C)[C@@H](O)[C@H](N)[C@@H]2O)C[C@@H]2O[C@](O)(C[C@@H](O)C[C@@H](O)[C@H](O)CC[C@@H](O)C[C@@H](O)CC(=O)O[C@H]1C)C[C@H](O)[C@H]2C(=O)O [AMPHOTERICIN B] | 2.147 µg/mL (≈ 2.32 µM) | 0.03 µg/mL (≈ 0.0325 µM) | 0.873 µg/mL (≈ 0.945 µM) | 0.007 µg/mL (≈ 0.00758 µM) |  |
| COC1=CC(=O)C[C@@H](C)[C@]12Oc1c(Cl)c(OC)cc(OC)c1C2=O [GRISEOFULVIN] | 5.503 µg/mL (≈ 15.6 µM) | 0.607 µg/mL (≈ 1.72 µM) | 5.839 µg/mL (≈ 16.6 µM) | 0.051 µg/mL (≈ 0.145 µM) |  |
| Cc1cccc(N(C)C(=S)Oc2ccc3ccccc3c2)c1 [TOLNAFTATE] | 104.107 µg/mL (≈ 339 µM) | 0.582 µg/mL (≈ 1.89 µM) | 98.71 µg/mL (≈ 321 µM) | 0.537 µg/mL (≈ 1.75 µM) |  |
| NYSTATIN | 2.41 µg/mL |  | 0.896 µg/mL |  | ED50 [1]: 0.03 µg/mL; ED50 [2]: 0.023 µg/mL |
| CO/C=C(/C(=O)OC)c1ccccc1COc1cccc(C(F)(F)F)n1 [PICOXYSTROBIN] | 0.148 µg/mL (≈ 0.403 µM) | 0.006 µg/mL (≈ 0.0163 µM) | 1.041 µg/mL (≈ 2.83 µM) | 0.026 µg/mL (≈ 0.0708 µM) | fold change (FC) [3]: 4; fold change (FC) [4]: 7 |
| c1ccc(-c2ccc(C(c3ccccc3)n3ccnc3)cc2)cc1 (stereo not drawn) [BIFONAZOLE] | 1.958 µg/mL (≈ 6.31 µM) | 0.148 µg/mL (≈ 0.477 µM) | 4.892 µg/mL (≈ 15.8 µM) | 0.33 µg/mL (≈ 1.06 µM) | Activity [5]: Active; Activity [6]: Active; Activity [7]: Active; Activity [8]: Active; Activity [9]: Active; Activity [10]: Active; Activity [11]: Active; Activity [12]: Active; Activity [13]: Active; Activity [14]: inactive; Activity [15]: inactive; Activity [16]: inactive; Activity [17]: inactive; Activity [18]: inactive; Activity [19]: inactive; Activity [20]: inactive; Activity [21]: inactive; Activity [22]: inactive |
